# Assay results reported in ChEMBL document CHEMBL1157849, “The influence of the aziridinyl substituent of benzimidazoles and benzimidazolequinones on toxicity towards normal and Fanconi anaemia cells” (Eur J Med Chem, 2010).
# The source made the active and inactive calls. The calls are words filed in the database; no cut-off is given here.
# Experiments:
# PD20i = test: Cytotoxicity against FANCD2-deficient human PD20i cells at 0.001 uM after 24 hrs by MTT assay; type: functional, cell-based
# How it was run: (§1)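 PD20i and PD20:RV human fibroblasts grown in alpha-MEM with 15% uninactivated FBS, penicillin–streptomycin, 2 mM L-glutamine, 37 °C, 5% CO₂. Cells seeded at 10,000/well, both lines in parallel on the same plate, adhered 48 h. Compound added in DMSO (2.5% final), 24 h at 37 °C. MTT read at 550 nm (690 nm reference). Viability as % of DMSO-only control, mean of at least three independent experiments.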
# [1] = Cytotoxicity against human GM00637 cells after 24 hrs by MTT assay; type: cell-based; details: GM00637, 24 h
# How it was run: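 Cells seeded at 10,000 per well and left 48 h to adhere, then exposed to test solutions in DMSO (2.5% final) for 24 h at 37 °C under humidified 5% CO₂. MTT read-out at 550 nm with 690 nm reference. Viability is expressed as percent of DMSO-only control. IC50 is the concentration reducing mean viability to 50% of control, estimated by nonlinear regression of dose-response curves.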
# Homo sapiens = species on record: Homo sapiens; test: Cytotoxicity against wild type FANCD2 expressing human PD20:RV cells at 0.001 uM after 24 hrs by MTT assay; type: functional, cell-based; how it was run: as §1
Compound,Activity (PD20i),IC50 [1],Activity (Homo sapiens)
O=C1C(N2CC2)=CC(=O)c2c1nc1n2CCC1,Active,290 nM,Active
CCn1cnc2c1C(=O)C=CC2=O,–,580 nM,–
COC1=CC(=O)c2c(nc3n2CCCCC3)C1=O,–,> 1500 nM,–
COC1=CC(=O)c2c(nc3n2CCCC3)C1=O,–,> 1500 nM,–
O=C1C(N2CC2)=CC(=O)c2c1nc1n2CCCCC1,–,560 nM,–
COC1=CC(=O)c2c(nc3n2CCC3)C1=O,inactive,360 nM,–
COc1ccc(OC)c2c1ncn2C[C@@H]1CN1C(c1ccccc1)(c1ccccc1)c1ccccc1 (stereo not given in full),–,1260 nM,–
CO[C@@]12[C@H](COC(N)=O)C3=C(C(=O)C(C)=C(N)C3=O)N1C[C@@H]1N[C@@H]12 [MITOMYCIN],–,900 nM,–
CCn1cnc2c(OC)ccc(OC)c21,–,> 10000 nM,–
O=C1C=CC(=O)c2c1ncn2C[C@@H]1CN1C(c1ccccc1)(c1ccccc1)c1ccccc1 (stereo not given in full),Active,150 nM,–
O=C1C(N2CC2)=CC(=O)c2c1nc1n2CCCC1,–,1060 nM,–
